# XBP1 UPR activ – adaptive UPR (XBP1) activation; CHO-XBP1 luciferase reporter, IRE1-XBP1 UPR activation, luminescence; percent of tunicamycin response, DMSO as zero; activation, % at 20 µM; hit rate 0.33% among 330,000; AID 463104;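 active = versus positive control, 20 µM dose yields 30% or more activation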;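 note: 100% = tunicamycin at 10 µg/mL and 0% = DMSO only wells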
#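 Material: CHO cell line with stable XBP1 luciferase reporter; buffer or medium: F12 medium containing 10% fetal bovine serum; compound: single point, 20 µM final compound, 1% DMSO; incubation: 6 h treatment, 37 °C; measured by: glow luminescence from Steady-Glo reagent; evaluation: activation, % of tunicamycin; control set: tunicamycin high, DMSO low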
# aDG glyco act – alpha-DG glycosylation activation; Pro5-aDG cells, alpha-DG glycosylation AlphaScreen (IIH6); 0% Pro5, 100% B10-LARGE cell signal; activation, % at 10 µM; hit rate 0.22% among 360,000; AID 624168;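 active = activation of at least 8% versus controls, or a plate z-score of at least 8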;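 note: Pro5 are CHO cells carrying HIG-tagged alpha-DG that lacks glycosylation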
# CHOP inh – blocks CHOP induction under ER stress | CHO-K1 CHOP-promoter luciferase, tunicamycin-induced, 15-18 h | inhibition, % at 10 µM | hit rate 3.8% among 220,000;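 active = compounds that reduced the stress-induced luciferase reporter signal by more than about 70% of percent inhibition, limit read from the data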;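 note: 0% = tunicamycin plus vehicle and 100% = wells without tunicamycin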
# MPTP block – inhibitors of mitochondrial permeability transition pore; inhibition, % at 10 µM; AID 602449; isolated mouse mitochondria, Ca2+ swelling absorbance, 30 min; hit rate 1.4% among 360,000;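 active = inhibition of 50% or more, scaled per plate between neutral and stimulator controls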;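 note: 0% = DMSO wells given calcium and 100% = 1 mM EGTA wells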
# NR3A LBD binder – modulators (binders) of human NR3A ligand-binding domain; NR3A LBD differential scanning fluorimetry, Tm shift; 0% = protein alone, 100% = glycine-bound protein; Tm shift relative to glycine control, % at 25 µM; hit rate 2.5% among 340,000; AID 1259313;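 active = melting temperature shift of at least 10% of the positive control shift, at one fixed dose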
# UPR CHOP act – apoptotic UPR (CHOP) activation; activation, % at 10 µM; CHO-CHOP luciferase reporter, luminescence; percent of tunicamycin response over DMSO baseline; AID 449763; hit rate 0.34% among 330,000;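 active = at 10 µM dose, activation of 40% or more, normalized to positive control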;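 note: 100% = tunicamycin at 10 µg/mL and 0% = DMSO alone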
#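 System: CHO CHOP reporter cells. Amount: 500 cells per well. Buffer or medium: F12 medium, 10% FBS. Compound dosing: one dose, 10 µM in 0.5% DMSO. Incubation: 6 h compound exposure at 37 °C after overnight seeding. Technique: Steady-Glo luciferase luminescence. Benchmarks: tunicamycin and DMSO controls.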
# aDG conf – confirmation of alpha dystroglycan glycosylation activators. shares compounds with aDG glyco act. Pro5-aDG cells, alpha-DG glycosylation, IIH6 AlphaLISA; scaled to LARGE-overexpressing B10 cells as 100%. activation, % at 10 µM (by protocol). hit rate 17% among 600. AID 651671;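 active = activation of at least 7% in one or more replicates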;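 note: cells exposed to compound for two days before detection; 0% = DMSO-treated Pro5 cells and 100% = DMSO-treated B10-LARGE cells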
# Numbers without * were called inactive; . = no result shown. An excerpt weighted towards active compounds, which were near 5.6% of everything screened.
SMILES,XBP1 UPR activ,aDG glyco act,CHOP inh,MPTP block,NR3A LBD binder,UPR CHOP act,aDG conf
CC(C)(C)c1ccc(C(=O)Nc2ccc(C(=O)NCc3cccnc3)cc2)cc1,6.9,2.3*,.,-0.7,-1.8,5.7,4.5*
Cc1cccc(C)c1OCc1cc(C(=O)N2CCN(C3CCCC3)CC2)no1,-4.2,-0.3,.,-1.9,3.5,5.5,.
O=C(COC(=O)c1cc(F)cc(F)c1)NCCCc1ccccc1,-2.1,-0.1,.,0.0,-0.3,2.1,.
CCN1CCc2c(sc(NC(=O)C3CCCCC3)c2C(=O)OC)C1,9.4,0.1,.,47.2,-1.0,-1.7,.
COc1cccc(-c2nc(-c3ccc(C(=O)O)cc3)no2)c1,-4.7,-0.1,.,0.7,-0.6,-3.8,.
CC1CC(C)CN(S(=O)(=O)c2ccc(C(=O)N(C)Cc3ccccc3)cc2)C1 (stereo unspecified),-1.0,0.1,.,-1.5,0.3,-1.7,.
O=C(CN1CCN(c2ccccn2)CC1)Nc1ccc([N+](=O)[O-])cc1C(=O)Nc1ccccc1F,-4.5,0.2,.,-0.2,-1.1,3.6,.
Cc1cccc(S(=O)(=O)c2c(N)n(Cc3ccco3)c3nc4ccccc4nc23)c1,-3.2,20.7*,57.3,9.6,6.3,1.8,1.0
CCOc1ccc(S(=O)(=O)N2CCN(c3ccccc3OC)CC2)c2cccnc12,-2.0,6.5*,33.0,-3.9,-0.6,-0.4,0.1
Nc1cc2c3ccccc3ccc2c2ccccc12,.,4.7*,.,1.7,7.8,.,-0.1
Cc1cc(C)c(C(N)=O)c(Nc2cccc3ccccc23)n1,5.7,5.7*,37.3,-1.3,-0.9,2.7,0.2
O=C(C1CCN(c2nnc(-n3cccc3)s2)CC1)N1CCN(c2cccc(C(F)(F)F)c2)CC1,-3.2,8.0*,76.6*,0.2,-0.1,-2.2,0.2
C=CCNC(=S)N/N=C/c1ccc(C(C)(C)C)cc1,.,8.6*,95.3*,1.5,-9.6,.,1.8
COc1ccc(C(C)=O)cc1COC(=O)CNC(=O)C1CCCCC1,1.8,9.1*,.,-1.4,-1.6,-1.5,0.4
O=C(CN1CCOCC1)N1CCN(c2ccc3ccccc3n2)CC1,.,.,47.4,.,.,.,.
Cc1ccc(C)c(N2CCN(CCCNC(=O)Cn3cccc3C(=O)c3ccccc3)CC2)c1,-0.3,10.5*,33.2,-2.4,-6.3,-0.7,3.0
CCOc1cc(/C=N/NC(=O)c2ccc(N(C)S(=O)(=O)c3ccccc3)cc2)ccc1OC,3.0,2.4*,.,0.9,-4.8,-1.5,-1.9
CC1(C(=O)N/N=C/c2ccc([N+](=O)[O-])o2)CC1(Br)Br (stereo unspecified),-3.4,4.6*,-15.8,-15.3,-6.0,2.1,1.5
CNC(=S)NNC(=O)c1cc(-c2cccnc2)nc2ccccc12,-1.5,-0.2,.,-1.0,0.4,0.7,.
CCOc1cccc(-c2cc(N3CCN(CCO)CC3)n3nccc3n2)c1,.,6.0*,.,1.3,.,.,-0.7
CC/C(=N\NC(=O)C1CCCC1)c1ccc(Br)cc1,-2.9,8.8*,.,-1.4,0.1,1.0,-0.6
Cc1ccc(S(=O)(=O)N(C)C)cc1NC(=O)C1CCCCN1S(=O)(=O)c1ccccc1 (stereo unspecified),1.2,2.9*,.,-0.4,0.5,-1.7,-0.7
c1csc(Cn2nnnc2CN2CCN(c3nc4ccccc4s3)CC2)c1,-3.4,6.0*,21.5,0.1,1.3,0.2,2.8*
Cn1cc(CNCc2cn[nH]c2-c2ccc(F)cc2)c(-c2ccc3c(c2)OCCO3)n1,0.1,-0.3,14.4,2.5,-1.0,0.0,.
CCCOc1ccc(C(=O)N(CC(C)C)c2c(N)n(Cc3ccccc3)c(=O)[nH]c2=O)cc1,3.2,5.7*,.,-0.6,0.9,0.6,-0.6
SMILES,XBP1 UPR activ,aDG glyco act,CHOP inh,MPTP block,NR3A LBD binder,UPR CHOP act,aDG conf
CC1(C)CC(=O)C=C(c2ccccc2-c2ccc(S(C)(=O)=O)cc2)C1=O,.,5.6*,.,0.8,.,.,-1.2
Cc1cc(C)cc(N=Cc2[nH]c3ccc(Br)c(Cl)c3c2O)c1,.,5.9*,102.8*,-0.4,17.7*,.,-1.0
COCCN=C1N[C@@H](c2cccc(C(F)(F)F)c2)C(C(=O)OC)=C(C)N1Cc1ccccc1,-2.1,1.8,.,0.3,-1.6,0.4,.
O=[N+]([O-])c1cccc(S(=O)(=O)Nc2ccccn2)c1,.,0.3,.,-1.2,.,.,.
CCc1nnc(NS(=O)(=O)c2ccc(NC(=O)c3ccccc3)cc2)s1,-2.6,-0.1,1.8,-1.9,1.8,-0.4,.
COc1cc2[nH]c3c(=O)n4c(nc3c2cc1OC)SCCC4,4.5,31.1*,-3.2,0.3,-2.5,0.5,21.6*
COc1ccc(CCNC(=O)c2cc3c(=O)n4ccccc4nc3n(CCN3CCOCC3)c2=N)cc1,-6.6,8.1*,.,4.1,-4.1,3.4,0.5
C(=N\c1nc2ccccc2n1CCN1CCCCC1)/c1ccc2c(c1)OCO2,-1.5,7.8*,-4.8,18.9,0.0,1.2,1.5
COC(=O)COc1ccc(S(=O)(=O)Nc2ccc(C(N)=O)cc2)cc1Cl,-0.3,77.2*,9.5,-2.4,0.6,-1.6,-0.9
Cc1cc(-c2cc(C)c(N)cc2C)c(C)cc1N,.,-0.1,.,-0.9,0.5,.,.
CCN(CC)CCn1c(=N)n(CC(=O)c2ccc(C)cc2)c2ccccc21,-1.7,3.8*,.,-0.3,-2.3,-0.2,10.6*
CC(C)Cn1c(N)c(C(=O)COC(=O)c2ccc(Br)cc2)c(=O)n(C)c1=O,-1.1,3.4*,.,-0.7,-4.3,1.2,1.2*
O=C(NCC1CCCO1)C1CCN(C2CCN(C(=O)CC3CCCC3)CC2)CC1 (stereo unspecified),-2.8,3.7*,0.7,0.7,0.8,-0.2,-0.4
CC(C)CN(C(=O)CSc1nc2ccccc2o1)c1c(N)n(Cc2ccccc2)c(=O)[nH]c1=O,-1.4,0.0,.,-0.3,0.5,-0.6,.
CCOC(=O)N1CCN(S(=O)(=O)c2ccc(C(=O)Nc3sc4c(c3C(N)=O)CCN(CC)C4)cc2)CC1,-0.5,86.4*,.,-1.4,0.1,-2.7,0.3
COc1ccc(N2C(=O)CC(N(CCc3ccc(S(N)(=O)=O)cc3)C(=S)Nc3ccccc3)C2=O)cc1 (stereo unspecified),1.1,0.1,-8.7,-0.4,4.6,-0.1,.
CC(=O)N1CCCc2cc(S(=O)(=O)N3CCC(C)CC3)ccc21,-3.3,22.9*,6.2,2.0,-1.8,-0.5,-0.8
COc1ccc(C(=O)NC(C)C2CC3CCC2C3)cc1 (stereo unspecified),-0.4,-0.1,.,0.1,0.1,1.4,.
NC(=O)CC(NC(=O)Cc1ccc(Br)cc1)c1ccc(N2CCCCCCC2)c([N+](=O)[O-])c1 (stereo unspecified),3.5,-0.3,.,-1.7,-17.5,1.1,.
COC(=O)[C@]12CCCCC=C1N(Cc1ccc3c(c1)OCO3)C(=O)[C@H](CC(=O)NCc1ccc(C)o1)C2,.,0.0,.,1.6,.,.,.
